Results taken from ChEMBL document CHEMBL2034934, “Isodesacetyluvaricin, an Annonaceous acetogenin, specifically inhibits gene expression of cyclooxygenase-2” (J Nat Prod, 2012).
Activity calls are given as the source filed them. No cut-off for these calls is given here.

Columns and labels:
A-431 [1] = assay: Inhibition of CREB promoter activity in EGF-stimulated human A431 cells at 1 to 5 uM pretreated for 30 mins before EGF challenge measured after 3 hrs by luciferase reporter gene analysis; assay type: cell-based
In short: (§1)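 A431 cells transiently transfected with 0.5 μg CRE-promoter plasmid pXC 80 (CREB) or NFAT-promoter luciferase plasmid. After 24 h, pretreated 30 min at 1 or 5 μM, then EGF 25 ng/mL for 3 h. Luciferase normalised to lysate protein.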

A-431 [2] = assay: Inhibition of NFAT promoter activity in EGF-stimulated human A431 cells at 1 to 5 uM pretreated for 30 mins before EGF challenge measured after 3 hrs by luciferase reporter gene analysis; assay type: cell-based; in short: as §1
RAW264.7 = assay: Antiinflammatory activity in mouse RAW264.7 cells assessed as inhibition of LPS-stimulated COX2 expression pretreated for 30 mins before LPS challenge measured after 3 hrs by RT-PCR analysis; assay type: functional, cell-based
In short: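 Raw 264.7 mouse macrophages serum-starved 24 h, pretreated 30 min at 0.1, 1 or 5 μM, then LPS 10 μg/mL for 3 h. Total RNA by Trizol; COX-2 mRNA by RT-PCR (35 cycles), read on agarose gel with ethidium bromide.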

A-431 [3] = assay: Cytotoxicity against EGF-stimulated human A431 cells at 1 to 5 uM after 24 hrs by WST1 assay; assay type: cell-based; conditions: a-431, 24 h
In short: (§2)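 A431 cells serum-starved 24 h, pretreated 30 min at 1 or 5 μM, then EGF 25 ng/mL for 24 h or 48 h. WST-1 reagent 5–10 min at 37 °C; absorbance 450 nm, reference 600 nm.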

A-431 [4] = assay: Antiinflammatory activity in human A431 cells assessed as reduction of EGF-stimulated COX2 protein expression pretreated with compound before EGF challenge measured by Western blotting analysis; assay type: functional, cell-based
In short: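 A431 cells serum-starved, pretreated with compound, then EGF-stimulated. 40 μg lysate (RIPA) run on 12.5% SDS-PAGE, blotted to nitrocellulose. Probed 16 h at 4 °C with mouse anti-COX-2 (1:2000) and β-actin (1:20 000), anti-mouse IgG secondary, ECL detection.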

A-431 [5] = assay: Antiinflammatory activity in human A431 cells assessed as inhibition of EGF-stimulated COX1 mRNA level pretreated for 30 mins before EGF challenge measured after 3 hrs by RT-PCR analysis; assay type: functional, cell-based
In short: (§3)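 A431 cells serum-starved 24 h, pretreated 30 min at 0.1, 1 or 5 μM, then EGF 25 ng/mL for 3 h. Total RNA by Trizol, reverse-transcribed; COX-1 and COX-2 amplified by PCR (35 cycles: 94 °C 30 s, 58 °C 30 s, 72 °C 1 min). Products run on 2% agarose, ethidium bromide stained.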

A-431 [6] = assay: Antiinflammatory activity in human A431 cells assessed as inhibition of EGF-stimulated COX2 mRNA level pretreated for 30 mins before EGF challenge measured after 3 hrs by RT-PCR analysis; assay type: functional, cell-based; in short: as §3
A-431 [7] = assay: Antiinflammatory activity in human A431 cells assessed as reduction of EGF-stimulated COX2 promoter activity at 0.1 to 5 uM after 24 hrs by luciferase reporter gene assay; assay type: functional, cell-based
In short: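 A431 cells transiently transfected (Lipofectamine 2000) with 0.5 μg COX-2 promoter luciferase plasmid pXC 918 for 24 h. Then treated with compound and stimulated with EGF. Dual-luciferase read-out normalised to lysate protein; means ± SEM, Student's t-test.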

A-431 [8] = assay: Antiinflammatory activity in human A431 cells assessed as decrease in thapsigargin-induced calcium influx at 1 uM pretreated for 30 mins before thapsigargin challenge measured by fluorescence analysis; assay type: functional, cell-based
In short: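 A431 cells on glass coverslips (24 or 48 h), loaded with 1 μM Fluo-4 at 37 °C for 20 min in the dark. Store-operated influx evoked by 2 μM thapsigargin; Fluo-4 read by time-lapse videomicroscopy; 15–20 cells pooled.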

A-431 [9] = assay: Cytotoxicity against EGF-stimulated human A431 cells at 1 to 5 uM after 48 hrs by WST1 assay; assay type: cell-based; conditions: a-431, 48 h; in short: as §2

Compound: CCCCCCCCCC[C@@H](O)[C@H]1CC[C@H]([C@H]2CC[C@H]([C@H](O)CCCCCCCCCCCCC3=C[C@H](C)OC3=O)O2)O1 [ISODESAACETYLUVARICIN]
- inhibition (A-431 [1]): Active
- inhibition (A-431 [2]): Active
- inhibition (RAW264.7): Active
- Activity (A-431 [3]): Non-toxic
- Activity (A-431 [4]): Dose-dependent effect
- inhibition (A-431 [5]): inactive
- inhibition (A-431 [6]): Dose-dependent effect
- Activity (A-431 [7]): Active
- Activity (A-431 [8]): inactive
- Activity (A-431 [9]): Non-toxic
